From the array DNA melting data of Ke et al. (doi:10.1101/2024.01.08.574731)

Tests used:
[1] = melting temperature; fluorescence melt of hairpins on a sequencing array, two-state fit, raised by 9.35 °C to match UV melts; conditions: sodium 0.088 M
Procedure, shortened: (§1)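 With Cy3 and quencher oligos annealed, library hairpins on a sequenced MiSeq flow cell were imaged for Cy3 fluorescence in 50 mM Na-HEPES pH 8.0, 25 mM NaCl, in 2.5 °C steps up to 60 °C. Melting temperature and folding enthalpy were derived from bootstrapped two-state fits of signals normalised to pre-quench Cy3 and to control constructs. Four replicates were combined by inverse variance, with fitted temperatures raised by 9.35 °C to match UV melts.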

[2] = folding enthalpy; higher = less favourable; fluorescence melt of hairpins on a sequencing array, two-state fit; conditions: sodium 0.088 M
Procedure, shortened: as §1

Sequence | Tm [1] [°C] | folding enthalpy [2] [kcal/mol]
GCATGCGAAAGCAGTTGC ((((((....)))..))) | 43 | -16.5
GAGTACCCGAAAGGGCTC (((..(((....)))))) | 32.4 | -15.3
GCTCTTGAAAAAGAGC ((((((....)))))) | 58.1 | -32.6
GTATCCGGAAACGGATAC (((((((....))))))) | 63.7 | -36.6
GCGGTCGAAAGACGTCGC ((((((....)))..))) | 50.5 | -23.7
GCGGAGCGAAAGCTTCGC (((.(((....))).))) | 68.6 | -31.2
GAAACGGGAAACCGTTTC (((((((....))))))) | 60.3 | -50.9
GTCACGGGAAACCGCGAC (((.(((....))).))) | 50.8 | -30.4
GCTTATGGAAACACAAGC ((((.((....)).)))) | 33.2 | -26.2
GTCGTCGAAAGACGGAC ((((((....))).))) | 56.2 | -13.6
GGATGGGCGAAAGCCTCC (((..(((....)))))) | 36.9 | -11.3
GAATGTGCGAAAGCATTC (((..(((....)))))) | 29.3 | -9.5
GCTGTCCGAAAGGAAGC (((.(((....)))))) | 49.1 | -23.9
GCCACTCCGAAAGGAGGC (((..(((....)))))) | 43.9 | -8.62
GTTTGGGGAAACCCAAAC (((((((....))))))) | 59 | -42.3
GTGTTCCGAAAGGAGCAC (((.(((....))).))) | 59.3 | -41.8
GCACCACGAAAGTGTTGC (((.(((....))).))) | 52.6 | -35.9
GCGTACGAAAGTATCCGC ((((((....)))..))) | 38.6 | -23.5
GATCAGCTACTGATC ((((((...)))))) | 49.1 | -35.2
GGGCCCGAAAGGGTACCC ((((((....)))..))) | 57.3 | -15.1
GCGGATGGAAACACCCGC ((((.((....)).)))) | 53 | -42.9
GCTTAGCGAAAGCTTCGC ((..(((....)))..)) | 42.9 | -15
GACATGCGAAAGCAGTC (((.(((....)))))) | 51.9 | -16.9

Sequence | Tm [1] [°C] | folding enthalpy [2] [kcal/mol]
GGTTGCGGAAACGCAGCC ((.((((....)))).)) | 63.5 | -39.2
GCAACCGAAAGGTCTTGC ((((((....)))..))) | 35.7 | -16.5
GCGGAGTACCGC ((((....)))) | 55.9 | -24.2
GATCGAATGTCGATC ((((((...)))))) | 50.6 | -31.5
GATCTGAGACAGATC ((((((...)))))) | 46.8 | -42.3
GCGAAGCGAAAGCATCGC ((((.((....)).)))) | 61.1 | -17.4
GTTCCGAAAGGAAC (((((....))))) | 66.9 | -29.5
GCTTGTGGAAACATGAGC (((..((....))..))) | 37.7 | -29.4
GAACATGGAAACACGTTC ((((.((....)).)))) | 33 | -27.5
GGTATACGAAAGTAAACC (((.(((....))).))) | 43.6 | -28.4
GCTATGCGAAAGCGTAGC ((((.((....)).)))) | 65.7 | -34.5
GACAACGAAAGTTAGGTC ((((((....)))..))) | 33.7 | -14.6
GATCACTCCAGTGATC ((((((....)))))) | 58.4 | -30.5
GATCGCATAAGCGATC ((((((....)))))) | 69.2 | -32.5
GATCGTGACTACGATC ((((((....)))))) | 61.2 | -43.8
GTTACTGGAAACAGTAAC (((((((....))))))) | 54.1 | -60.8
GGGAAGGAAACTTCCC ((((((....)))))) | 58.1 | -31.8
GATGGCGAAAGCCAAATC ((((((....)))..))) | 33.9 | -9.36
GCTTTCGAAAGAAACAGC ((((((....)))..))) | 32.8 | -16.3
GGCCCTCGAAAGAGGCC (((.(((....)))))) | 58.4 | -21.3
GCTGGGGGAAACCCTGGC ((..(((....)))..)) | 49.1 | -23.4
GCACCTGGAAACAGGTAC (.(((((....))))).) | 40.9 | -13.2
GAAGGCGAAAGCCGCTTC ((((((....)))..))) | 56.2 | -13.6

Sequence | Tm [1] [°C] | folding enthalpy [2] [kcal/mol]
GATCATCTCCATGATC ((((((....)))))) | 46.8 | -32.9
GACCACACGAAAGTGGTC (((..(((....)))))) | 57 | -30.9
GCACGGCGAAAGCCACGC ((..(((....)))..)) | 54.9 | -19.1
GATTCTGGAAACAGAGTC ((.((((....)))).)) | 38.3 | -30.2
GATCGACGAAAGTCAATC (((.(((....))).))) | 40.3 | -20.5
GCTGTTCGAAAGAAAAGC (((.(((....))).))) | 46.5 | -28.6
GCCGGGCGAAAGCCGTGC ((..(((....)))..)) | 50.2 | -13.7
GATCAAGAGTTTGATC ((((((....)))))) | 41.4 | -29.6
GATCCCCACTGGGATC ((((((....)))))) | 62.2 | -35.3
GTTGATGGAAACATCAGC (.(((((....))))).) | 46.5 | -25
GAACACGAAAGTGTTC ((((((....)))))) | 69 | -30.9
CAGAGGAAACTCTG (((((....))))) | 45 | -21.1
GACAACCGAAAGGTCGTC (((.(((....))).))) | 49.5 | -38.6
GCGAAAAGTCGC ((((....)))) | 41.7 | -12.1
GGTCCCGGAAACGGAACC (((.(((....))).))) | 48 | -36
GATCAACAGGTTGATC ((((((....)))))) | 51.4 | -36.2
GATCGGGGAAACCCGGTC ((.((((....)))).)) | 53.8 | -26.8
GCCCGCGGAAACACGGGC (((((.(....).))))) | 62.9 | -47.9
GAGCCCGAAAGGGACTC ((((((....))).))) | 54.8 | -22.9
GCCTTGCGAAAGCAGAGC ((..(((....)))..)) | 51.2 | -11.7
GAGAGCCGAAAGGCCTC (((.(((....)))))) | 55.3 | -15.6
GATCTTCACGAAGATC ((((((....)))))) | 49.2 | -40.1
GTATATACGAAAGTATAC (((..(((....)))))) | 29.6 | -16.1

Sequence | Tm [1] [°C] | folding enthalpy [2] [kcal/mol]
GATCTTTCTCAAGATC ((((((....)))))) | 42.6 | -33.4
CGGGTGAAAACCCG (((((....))))) | 68.6 | -28.9
GTTCGGCCGAAAGGCAAC (((..(((....)))))) | 31.3 | -6.89
GATCCTTCTAGGATC ((((((...)))))) | 57.1 | -30.6
GACACTGGAAACAGCGTC (((.(((....))).))) | 46.4 | -35.2
GATCACTAAGTGATC ((((((...)))))) | 55.2 | -33.9
GTCGCTCGAAAGAGGAC (((.(((....)))))) | 45.4 | -18.1
GCTGCCGAAAGGCACAGC ((((((....)))..))) | 48.2 | -13.4
GCCCATCCGAAAGGAGGC (((..(((....)))))) | 44.5 | -14.3
GGATCCGAAAGGAGATCC ((((((....)))..))) | 44.8 | -24
GATTTTGGAAACAGAATC ((((.((....)).)))) | 32.1 | -24.7
GGGAACGAAAGTTTACCC ((((((....)))..))) | 34.1 | -21.1
GTTCACGAAAGTGAAAAC ((((((....)))..))) | 40.5 | -11.7
AAACTGAAAAGTTT (((((....))))) | 33.6 | -13.4
GGTCTGGGAAACCAGGCC ((.((((....)))).)) | 56.9 | -47.6
GAGGAGCGAAAGCTGCTC (((.(((....))).))) | 63.7 | -34
GAAGTCGGAAACGACCTC ((.((((....)))).)) | 37.2 | -13.6
GAACAACGAAAGTTATTC (((.(((....))).))) | 30.1 | -18.4
GACATCCGAAAGGAGTC (((.(((....)))))) | 45.4 | -21.2
GGGCGCGGAAACGCACCC (((.(((....))).))) | 62.6 | -43.8
GACGCCGAAAGGCTCGTC ((((((....)))..))) | 50 | -14.5
GATCTGCTGGCAGATC ((((((....)))))) | 62.5 | -43.6
GTGGGGCGAAAGCCCAC (((.(((....)))))) | 62.6 | -12.8
